Columns and labels:
[1] = test system: Vero; test: Relative antiplasmodial activity to cytotoxicity in Plasmodium falciparum Csl-2 infected Vero cells; type: functional
[2] = test system: Bifunctional dihydrofolate reductase-thymidylate synthase (Plasmodium falciparum K1), P13922 [UNDEFINED MUTATION]; test: Ratio of binding affinity for mutant (N51I+C59R+S108N+I164L) to that of wild type dihydrofolate reductase
Method in brief: (§1)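 Each ratio is Ki for the mutant PfDHFR divided by Ki for wild-type PfDHFR. The recombinant enzymes were expressed in E. coli BL21(DE3)pLysS and purified on methotrexate-Sepharose. Ki was derived assuming inhibitors compete with substrate binding.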

[3] = biological target: Bifunctional dihydrofolate reductase-thymidylate synthase (Plasmodium falciparum K1, UniProt P13922, C59R/I164L/N51I/S108N); test: Binding affinity towards mutant dihydrofolate reductase (N51I+C59R+S108N+I164L DHFR) of Plasmodium falciparum
[4] = test system: Vero; test: In vitro cytotoxicity against Plasmodium falciparum infected vero cell line.; type: functional, cell-based; settings: Chlorocebus sabaeus
Method in brief: (§2)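 Cytotoxicity (IC50, μM) run against three mammalian lines: Vero (African green monkey kidney fibroblasts), KB (human epidermoid carcinoma) and BC (human breast cancer). Testing followed the Skehan et al. protocol.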

[5] = test system: BC; test: Relative antiplasmodial activity to cytotoxicity in Plasmodium falciparum Csl-2 infected BC cells; type: functional
[6] = test system: BC; test: Relative antiplasmodial activity to cytotoxicity in Plasmodium falciparum TM4/8.2 infected BC cells; type: functional
[7] = biological target: Bifunctional dihydrofolate reductase-thymidylate synthase (Plasmodium falciparum K1) (UniProt P13922); test: Ratio of binding affinity for mutant (N51I+C59R+S108N) to that of wild type dihydrofolate reductase; method in brief: as §1
[8] = test system: KB; test: Relative antiplasmodial activity to cytotoxicity in Plasmodium falciparum TM4/8.2 infected KB cells; type: functional
[9] = biological target: Bifunctional dihydrofolate reductase-thymidylate synthase (Plasmodium falciparum K1, UniProt P13922); test: Binding affinity towards wild-type dihydrofolate reductase of Plasmodium falciparum.
[10] = test system: Bifunctional dihydrofolate reductase-thymidylate synthase (Plasmodium falciparum K1), P13922 [UNDEFINED MUTATION]; test: Ratio of binding affinity for mutant (A16V+S108T) to that of wild type dihydrofolate reductase; method in brief: as §1
[11] = test system: KB; test: Relative antiplasmodial activity to cytotoxicity in Plasmodium falciparum V1/S infected KB cells; type: functional
[12] = test system: BC; test: In vitro cytotoxicity against BC cell line.; settings: Homo sapiens
[13] = biological target: Bifunctional dihydrofolate reductase-thymidylate synthase (Plasmodium falciparum K1, UniProt P13922, C59R/N51I/S108N); test: Binding affinity towards mutant dihydrofolate reductase (N51I+C59R+S108N DHFR) of Plasmodium falciparum
[14] = test system: Bifunctional dihydrofolate reductase-thymidylate synthase (Plasmodium falciparum K1), P13922 [UNDEFINED MUTATION]; test: Ratio of binding affinity for mutant (C59R+S108N+I164L) to that of wild type dihydrofolate reductase; method in brief: as §1
[15] = test system: KB; test: In vitro cytotoxicity against Plasmodium falciparum infected KB cell line; type: functional, cell-based; settings: Homo sapiens; method in brief: as §2
[16] = test system: KB; test: Relative antiplasmodial activity to cytotoxicity in Plasmodium falciparum Csl-2 infected KB cells; type: functional
[17] = biological target: Bifunctional dihydrofolate reductase-thymidylate synthase (Plasmodium falciparum K1, UniProt P13922, C59R/I164L/S108N); test: Binding affinity towards mutant dihydrofolate reductase (C59R+S108N+I164L DHFR) of Plasmodium falciparum
[18] = test system: Vero; test: Relative antiplasmodial activity to cytotoxicity in Plasmodium falciparum TM4/8.2 infected Vero cells; type: functional
[19] = test system: Vero; test: Relative antiplasmodial activity to cytotoxicity in Plasmodium falciparum V1/S infected Vero cells; type: functional
[20] = biological target: Bifunctional dihydrofolate reductase-thymidylate synthase (Plasmodium falciparum K1, UniProt P13922, A16V/S108T); test: Binding affinity towards mutant dihydrofolate reductase (A16V+S108T DHFR) of Plasmodium falciparum.
Bifunctional dihydrofolate reductase-thymidylate synthase (Plasmodium falciparum K1, UniProt P13922, A16V/S108T), sequence (P13922 whole entry, looked up, stated change not applied): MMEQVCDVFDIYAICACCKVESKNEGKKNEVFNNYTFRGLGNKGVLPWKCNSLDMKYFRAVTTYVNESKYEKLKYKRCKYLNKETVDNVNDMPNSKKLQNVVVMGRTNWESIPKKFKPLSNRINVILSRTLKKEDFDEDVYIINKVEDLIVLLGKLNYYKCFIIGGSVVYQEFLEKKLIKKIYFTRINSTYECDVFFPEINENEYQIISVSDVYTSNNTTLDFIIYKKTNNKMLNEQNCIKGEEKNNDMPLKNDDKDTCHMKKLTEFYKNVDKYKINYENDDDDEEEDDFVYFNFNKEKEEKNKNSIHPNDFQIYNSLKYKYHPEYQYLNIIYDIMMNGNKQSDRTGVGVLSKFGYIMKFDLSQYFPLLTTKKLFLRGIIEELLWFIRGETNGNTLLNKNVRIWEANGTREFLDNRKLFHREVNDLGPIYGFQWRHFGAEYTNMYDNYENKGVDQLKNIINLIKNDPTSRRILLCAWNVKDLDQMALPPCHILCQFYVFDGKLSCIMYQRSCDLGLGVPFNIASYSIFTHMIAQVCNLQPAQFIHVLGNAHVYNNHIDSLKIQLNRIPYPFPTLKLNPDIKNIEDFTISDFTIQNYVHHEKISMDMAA

Bifunctional dihydrofolate reductase-thymidylate synthase (Plasmodium falciparum K1, UniProt P13922, C59R/I164L/N51I/S108N), sequence (P13922 whole entry, looked up, stated change not applied): as above
Bifunctional dihydrofolate reductase-thymidylate synthase (Plasmodium falciparum K1), sequence (P13922 whole entry, looked up): as the sequence (P13922 whole entry, looked up, stated change not applied) above
Bifunctional dihydrofolate reductase-thymidylate synthase (Plasmodium falciparum K1), P13922 [UNDEFINED MUTATION], sequence (P13922 whole entry, looked up, stated change not applied): as above
Bifunctional dihydrofolate reductase-thymidylate synthase (Plasmodium falciparum K1, UniProt P13922), sequence (P13922 whole entry): as the sequence (P13922 whole entry, looked up, stated change not applied) above
Bifunctional dihydrofolate reductase-thymidylate synthase (Plasmodium falciparum K1, UniProt P13922, C59R/N51I/S108N), sequence (P13922 whole entry, looked up, stated change not applied): as above
Bifunctional dihydrofolate reductase-thymidylate synthase (Plasmodium falciparum K1, UniProt P13922, C59R/I164L/S108N), sequence (P13922 whole entry, looked up, stated change not applied): as above

| SMILES | Safety ratio [1] | Ratio [2] | Ki [3] [nM] | IC50 [4] [nM] | Safety ratio [5] | Safety ratio [6] | Ratio [7] | Safety ratio [8] | Ki [9] [nM] | Ratio [10] | Safety ratio [11] | IC50 [12] [nM] | Ki [13] [nM] | Ratio [14] | IC50 [15] [nM] | Safety ratio [16] | Ki [17] [nM] | Safety ratio [18] | Safety ratio [19] | Ki [20] [nM] |
| --- | --- | --- | --- | --- | --- | --- | --- | --- | --- | --- | --- | --- | --- | --- | --- | --- | --- | --- | --- | --- |
| CC1(C)N=C(N)N=C(N)N1c1ccc(Cl)cc1 [CYCLOGUANIL] | > 1.3 | 280 | 420 | > 50000 | >1.3 | >1250 | 20.9 | 1025 | 1.5 | 876 | <0.4 | > 50000 | 31.4 | 190 | 41000 | 1.1 | 285 | >1250 | – | – |
| Nc1nc(N)c(-c2cccc(Cl)c2)c(CCCc2ccccc2)n1 | 0.6 | 1.7 | 2 | 2100 | 0.4 | 2.4 | 1.7 | 2.4 | 1.2 | – | 0.3 | 1600 | 2 | 1.8 | 1600 | 0.4 | 2.2 | 3.1 | 0.4 | – |
| NC1=NC(c2ccccc2)N(c2cccc(Cl)c2)C(N)=N1 (stereo unspecified) | 1000 | 84.1 | 984 | 250000 | 672 | 300 | 9.5 | 155 | 11.7 | 0.9 | 109 | 168000 | 111 | 18.5 | 87000 | 348 | 217 | 446 | 312 | 10.5 |

Reference: ChEMBL document CHEMBL1138835, “Inhibitors of multiple mutants of Plasmodium falciparum dihydrofolate reductase and their antimalarial activities” (J Med Chem, 2004)
